Measured values reported in ChEMBL document CHEMBL1150119, “Cytotoxic germacranolides from Inula verbascifolia subsp. methanea” (J Nat Prod, 2002).
In brackets after ≈: the same amount, converted by molar mass.

How the values were obtained:
Assay type in all cases: functional, cell-based
[1] = tested on: HT-29; assay: Cytotoxicity against human HT-29 cells after 48 hrs by MTT assay; conditions: HT-29, 48 h
How it was run: (§1)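 Adherent human tumor cells kept in DMEM with 10% FBS, penicillin and streptomycin, at 37 °C under 5% CO₂ and 85% humidity, and subcultured with trypsin-EDTA. Cells were seeded at 5000/well and compounds in DMSO were added 24 h later. After 48 h, medium was swapped for MTT (1 mg/mL final, serum-free phenol-red-free RPMI) for 4 h. Formazan was dissolved in 2-propanol and read at 550 nm against 690 nm reference.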

[2] = tested on: HCT-116; assay: Cytotoxicity against human HCT116 cells after 48 hrs by MTT assay; conditions: HCT-116, 48 h; how it was run: as §1
[3] = Cytotoxicity against human HRT18 cells after 48 hrs by MTT assay; conditions: HRT-18, 48 h; how it was run: as §1
[4] = tested on: MCF7; assay: Cytotoxicity against human MCF7 cells expressing estrogen receptor after 48 hrs by MTT assay; conditions: MCF7, 48 h; how it was run: as §1
[5] = tested on: LNCaP; assay: Cytotoxicity against human LNCAP cells expressing androgen receptor after 48 hrs by MTT assay; how it was run: as §1
[6] = tested on: PC-3; assay: Cytotoxicity against human PC3 cells after 48 hrs by MTT assay; conditions: PC-3, 48 h; how it was run: as §1

Row | Compound | IC50 [1] | IC50 [2] | IC50 [3] | IC50 [4] | IC50 [5] | IC50 [6]
1 | C=C1C(=O)O[C@@H]2[C@H]3O[C@]3(C)CC/C=C(\C)[C@@H](OC(=O)CC(C)(C)O)C[C@@H]12 | 17.5 µg/mL (≈ 48 µM) | 14.1 µg/mL (≈ 38.7 µM) | 14.9 µg/mL (≈ 40.9 µM) | > 40 µg/mL | 34.2 µg/mL (≈ 93.8 µM) | 18.2 µg/mL (≈ 49.9 µM)
2 | C=C1C(=O)O[C@@H]2[C@H]3O[C@]3(C)CC/C=C(\C)[C@@H](OC(=O)CC(C)(O)CC)C[C@@H]12 (some centres undefined) | 11.7 µg/mL (≈ 30.9 µM) | 7.1 µg/mL (≈ 18.8 µM) | 8.75 µg/mL (≈ 23.1 µM) | > 40 µg/mL | 30.2 µg/mL (≈ 79.8 µM) | 15.7 µg/mL (≈ 41.5 µM)
3 | C=C1C(=O)O[C@@H]2[C@H]3O[C@]3(C)CC/C=C(\C)[C@@H](OC(=O)C(C)C(C)O)C[C@@H]12 (some centres undefined) | 11.7 µg/mL (≈ 32.1 µM) | 0.39 µg/mL (≈ 1.07 µM) | 13.4 µg/mL (≈ 36.8 µM) | > 40 µg/mL | 25.4 µg/mL (≈ 69.7 µM) | 11.3 µg/mL (≈ 31 µM)
4 | COc1cccc2c1C(=O)c1c(O)c3c(c(O)c1C2=O)C[C@@](O)(C(C)=O)C[C@@H]3O[C@H]1C[C@H](N)[C@H](O)[C@H](C)O1.Cl [DAUNORUBICIN HYDROCHLORIDE] | 0.072 µg/mL | 0.28 µg/mL | 0.11 µg/mL | 0.12 µg/mL | 0.011 µg/mL | 0.23 µg/mL
